{"source": "ChEMBL document CHEMBL1124440", "about": "“Resolved N,N-dialkylated 2-amino-8-hydroxytetralins: stereoselective interactions with 5-HT1A receptors in the brain” (J Med Chem, 1989)", "key": {"[1]": {"target": "T1, Tryptophan 5-hydroxylase 1 (Rattus norvegicus) (UniProt P09810)", "T1 sequence (whole entry)": "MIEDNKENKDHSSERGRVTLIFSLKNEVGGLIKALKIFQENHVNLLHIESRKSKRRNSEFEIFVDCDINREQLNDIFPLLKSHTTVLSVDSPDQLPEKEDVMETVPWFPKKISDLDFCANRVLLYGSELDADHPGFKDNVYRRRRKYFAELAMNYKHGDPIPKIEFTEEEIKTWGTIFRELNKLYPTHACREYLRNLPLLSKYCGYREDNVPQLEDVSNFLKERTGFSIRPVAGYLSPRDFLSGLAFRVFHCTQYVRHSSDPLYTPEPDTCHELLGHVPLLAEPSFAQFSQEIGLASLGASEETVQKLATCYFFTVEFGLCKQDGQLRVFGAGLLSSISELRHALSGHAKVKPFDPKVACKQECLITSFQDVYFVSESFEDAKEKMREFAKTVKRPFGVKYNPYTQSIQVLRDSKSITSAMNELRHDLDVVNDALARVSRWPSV", "test": "Compound was tested for its effect on NSD 1015 induced accumulation of 5-HTP(ng/g) in rats in limbic system at a dosage of 32 umol/kg", "format": "functional, tissue-based", "outline": "(§1)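 Rats given test drug s.c. in the neck as hydrochloride (5 mL/kg), not reserpine-pretreated; 30 min later NSD 1015 (60 mg/kg, i.e. 287 μmol/kg sc), killed 30 min after that. Brain regions dissected. 5-HTP measured by ion-pair reversed-phase HPLC with electrochemical detection. Mean ± SEM, n = 15 controls, 3–5 per dose; ANOVA with Dunnett's t test vs controls.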"}, "Rattus norvegicus [2]": {"tested_on": "Rattus norvegicus", "test": "No of rats exhibiting 5-HT motor syndrome tested in reserpinized rats at a subcutaneous dose of 3.2 umol/kg; 0 rats out of 3 showed activity", "format": "functional"}, "Rattus norvegicus [3]": {"tested_on": "Rattus norvegicus", "test": "No of rats exhibiting 5-HT motor syndrome tested in reserpinized rats at a subcutaneous dose of 10 umol/kg; 0 rats out of 3 showed activity", "format": "functional"}, "Rattus norvegicus [4]": {"tested_on": "Rattus norvegicus", "test": "No of rats exhibiting 5-HT motor syndrome tested in reserpinized rats at a subcutaneous dose of 32 umol/kg; 4 rats out of 4 showed activity", "format": "functional"}, "[5]": {"target": "T2, 5-hydroxytryptamine receptor 1A (Rattus norvegicus, UniProt P19327)", "T2 sequence (P19327 whole entry)": "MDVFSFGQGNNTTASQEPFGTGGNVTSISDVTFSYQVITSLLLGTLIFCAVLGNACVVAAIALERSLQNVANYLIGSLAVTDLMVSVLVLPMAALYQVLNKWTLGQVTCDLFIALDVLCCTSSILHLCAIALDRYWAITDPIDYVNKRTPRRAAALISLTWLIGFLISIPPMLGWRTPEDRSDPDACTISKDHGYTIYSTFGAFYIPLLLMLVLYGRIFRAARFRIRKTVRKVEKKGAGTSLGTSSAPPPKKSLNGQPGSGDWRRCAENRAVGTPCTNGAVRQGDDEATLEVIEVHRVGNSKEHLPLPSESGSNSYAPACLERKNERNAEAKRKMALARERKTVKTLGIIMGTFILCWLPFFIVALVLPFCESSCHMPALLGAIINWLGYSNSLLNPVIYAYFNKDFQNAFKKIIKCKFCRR", "test": "Concentration of compound required to inhibit cortical 5-hydroxytryptamine 1A receptor binding sites in rat brain was evaluated", "format": "tissue-based"}, "[6]": {"target": "T1, Tryptophan 5-hydroxylase 1 (Rattus norvegicus)", "test": "Compound was tested for its effect on NSD 1015 induced accumulation of 5-HTP(ng/g) in rats in limbic system at a dosage of 10 umol/kg", "format": "functional, tissue-based", "outline": "as §1"}, "[7]": {"target": "T1, Tryptophan 5-hydroxylase 1 (Rattus norvegicus)", "test": "Compound was tested for its effect on NSD 1015 induced accumulation of 5-HTP(ng/g) in rats in limbic system at a dosage of 3.2 umol/kg", "format": "functional, tissue-based", "outline": "as §1"}, "[8]": {"target": "T1, Tryptophan 5-hydroxylase 1 (Rattus norvegicus)", "test": "Compound was tested for its effect on NSD 1015 induced accumulation of 5-HTP in rats in corpus striatum at a dosage of 32 umol/kg", "format": "functional, tissue-based", "outline": "as §1"}, "[9]": {"target": "T1, Tryptophan 5-hydroxylase 1 (Rattus norvegicus)", "test": "Compound was tested for its effect on NSD 1015 induced accumulation of 5-HTP in rats corpus striatum at a dosage of 10 umol/kg", "format": "functional, tissue-based", "outline": "as §1"}, "[10]": {"target": "T1, Tryptophan 5-hydroxylase 1 (Rattus norvegicus)", "test": "Compound was tested for its effect on NSD 1015 induced accumulation of 5-HTP(ng/g) in rats in corpus striatum at a dosage of 3.2 umol/kg", "format": "functional", "outline": "as §1"}, "[11]": {"target": "T1, Tryptophan 5-hydroxylase 1 (Rattus norvegicus)", "test": "Approximate dose levels for a half maximal reduction of 5-HTP levels", "format": "functional", "outline": "as §1"}, "Rattus norvegicus [12]": {"tested_on": "Rattus norvegicus", "test": "No of rats exhibiting 5-HT motor syndrome tested in reserpinized rats at a subcutaneous dose of 10 umol/kg; 0 rats out of 4 showed activity", "format": "functional"}, "[13]": {"target": "T1, Tryptophan 5-hydroxylase 1 (Rattus norvegicus)", "test": "Compound was tested for its effect on NSD 1015 induced accumulation of 5-HTP(ng/g) in rats in corpus striatum at a dosage of 32 umol/kg", "format": "functional, tissue-based", "outline": "as §1"}, "[14]": {"target": "T1, Tryptophan 5-hydroxylase 1 (Rattus norvegicus)", "test": "Compound was tested for its effect on NSD 1015 induced accumulation of 5-HTP(ng/g) in rats in corpus striatum at a dosage of 10 umol/kg", "format": "functional", "outline": "as §1"}, "Rattus norvegicus [15]": {"tested_on": "Rattus norvegicus", "test": "No of rats exhibiting 5-HT motor syndrome tested in reserpinized rats at a subcutaneous dose of 10 umol/kg; 4 rats out of 5 showed activity", "format": "functional"}, "Rattus norvegicus [16]": {"tested_on": "Rattus norvegicus", "test": "No of rats exhibiting 5-HT motor syndrome tested in reserpinized rats at a subcutaneous dose of 3.2 umol/kg; 0 rats out of 5 showed activity", "format": "functional"}, "[17]": {"target": "T1, Tryptophan 5-hydroxylase 1 (Rattus norvegicus)", "test": "Compound was tested for its effect on NSD 1015 induced accumulation of 5-HTP(ng/g) in rats in corpus striatum at a dosage of 1.0 umol/kg", "format": "functional", "outline": "as §1"}, "Rattus norvegicus [18]": {"tested_on": "Rattus norvegicus", "test": "No of rats exhibiting 5-HT motor syndrome tested in reserpinized rats at a subcutaneous dose of 1.0 umol/kg; o rats out of 3 showed activity", "format": "functional"}, "[19]": {"target": "T1, Tryptophan 5-hydroxylase 1 (Rattus norvegicus)", "test": "Compound was tested for its effect on NSD 1015 induced accumulation of 5-HTP(ng/g) in rats in limbic system at a dosage of 1.0 umol/kg", "format": "functional, tissue-based", "outline": "as §1"}, "[20]": {"target": "T1, Tryptophan 5-hydroxylase 1 (Rattus norvegicus)", "test": "Compound was tested for its effect on NSD 1015 induced accumulation of 5-HTP(ng/g) in rats in limbic system at a dosage of 0.32 umol/kg", "format": "functional, tissue-based", "outline": "as §1"}, "Rattus norvegicus [21]": {"tested_on": "Rattus norvegicus", "test": "No of rats exhibiting 5-HT motor syndrome tested in reserpinized rats at a subcutaneous dose of 0.32 umol/kg; 4 rats out of 4 showed activity", "format": "functional"}, "Rattus norvegicus [22]": {"tested_on": "Rattus norvegicus", "test": "No of rats exhibiting 5-HT motor syndrome tested in reserpinized rats at a subcutaneous dose of a. 0.1 umol/kg; 0 rats out of 4 showed activity", "format": "functional"}, "[23]": {"target": "T1, Tryptophan 5-hydroxylase 1 (Rattus norvegicus)", "test": "Compound was tested for its effect on NSD 1015 induced accumulation of 5-HTP in rats corpus striatum at a dosage of 0.10 umol/kg", "format": "functional, tissue-based", "outline": "as §1"}, "[24]": {"target": "T1, Tryptophan 5-hydroxylase 1 (Rattus norvegicus)", "test": "Compound was tested for its effect on NSD 1015 induced accumulation of 5-HTP(ng/g) in rats in corpus striatum at a dosage of 0.032 umol/kg", "format": "functional", "outline": "as §1"}, "[25]": {"target": "T1, Tryptophan 5-hydroxylase 1 (Rattus norvegicus)", "test": "Compound was tested for its effect on NSD 1015 induced accumulation of 5-HTP in rats in corpus striatum at a dosage of 0.32 umol/kg", "format": "functional, tissue-based", "outline": "as §1"}, "[26]": {"target": "T1, Tryptophan 5-hydroxylase 1 (Rattus norvegicus)", "test": "Compound was tested for its effect on NSD 1015 induced accumulation of 5-HTP(ng/g) in rats in limbic system at a dosage of 0.032 umol/kg", "format": "functional", "outline": "as §1"}, "[27]": {"target": "T1, Tryptophan 5-hydroxylase 1 (Rattus norvegicus)", "test": "Compound was tested for its effect on NSD 1015 induced accumulation of 5-HTP(ng/g) in rats in limbic system at a dosage of 0.10 umol/kg", "format": "functional, tissue-based", "outline": "as §1"}}}
{"smiles": "CCCCN(CCCC)[C@H]1CCc2cccc(O)c2C1", "values": [{"measurement": "Activity", "setting": "[1]", "result": 112, "unit": "ng/g"}, {"measurement": "Activity", "setting": "Rattus norvegicus [2]", "result": 0}, {"measurement": "Activity", "setting": "Rattus norvegicus [3]", "result": 0}, {"measurement": "Activity", "setting": "Rattus norvegicus [4]", "result": 4}, {"measurement": "IC50", "setting": "[5]", "result": 46.2, "unit": "nM"}, {"measurement": "Activity", "setting": "[6]", "result": 95, "unit": "ng/g"}, {"measurement": "Activity", "setting": "[7]", "result": 168, "unit": "ng/g"}, {"measurement": "Activity", "setting": "[8]", "result": 45, "unit": "ng/g"}, {"measurement": "Activity", "setting": "[9]", "result": 52, "unit": "ng/g"}, {"measurement": "Activity", "setting": "[10]", "result": 90, "unit": "ng/g"}, {"measurement": "ED50", "setting": "[11]", "result": 5, "unit": "µmol/kg"}]}
{"smiles": "CCCCN(CCCC)[C@@H]1CCc2cccc(O)c2C1", "values": [{"measurement": "Activity", "setting": "[1]", "result": 106, "unit": "ng/g"}, {"measurement": "Activity", "setting": "Rattus norvegicus [4]", "result": 4}, {"measurement": "Activity", "setting": "Rattus norvegicus [12]", "result": 0}, {"measurement": "IC50", "setting": "[5]", "result": 109, "unit": "nM"}, {"measurement": "Activity", "setting": "[6]", "result": 145, "unit": "ng/g"}, {"measurement": "Activity", "setting": "[13]", "result": 63, "unit": "ng/g"}, {"measurement": "ED50", "setting": "[11]", "result": 20, "unit": "µmol/kg"}, {"measurement": "Activity", "setting": "[14]", "result": 80, "unit": "ng/g"}]}
{"smiles": "CCN(CC)[C@H]1CCc2cccc(O)c2C1", "values": [{"measurement": "Activity", "setting": "[1]", "result": 74, "unit": "ng/g"}, {"measurement": "Activity", "setting": "Rattus norvegicus [15]", "result": 4}, {"measurement": "IC50", "setting": "[5]", "result": 114, "unit": "nM"}, {"measurement": "Activity", "setting": "[6]", "result": 86, "unit": "ng/g"}, {"measurement": "Activity", "setting": "Rattus norvegicus [16]", "result": 0}, {"measurement": "Activity", "setting": "[13]", "result": 46, "unit": "ng/g"}, {"measurement": "Activity", "setting": "[17]", "result": 85, "unit": "ng/g"}, {"measurement": "Activity", "setting": "[7]", "result": 107, "unit": "ng/g"}, {"measurement": "Activity", "setting": "Rattus norvegicus [18]", "result": 0}, {"measurement": "Activity", "setting": "[10]", "result": 74, "unit": "ng/g"}, {"measurement": "ED50", "setting": "[11]", "result": 3, "unit": "µmol/kg"}, {"measurement": "Activity", "setting": "[19]", "result": 135, "unit": "ng/g"}, {"measurement": "Activity", "setting": "[14]", "result": 55, "unit": "ng/g"}]}
{"smiles": "CCCN(CCC)[C@@H]1CCc2cccc(O)c2C1", "values": [{"measurement": "Activity", "setting": "[20]", "result": 86, "unit": "ng/g"}, {"measurement": "Activity", "setting": "Rattus norvegicus [21]", "result": 4}, {"measurement": "Activity", "setting": "Rattus norvegicus [22]", "result": 0}, {"measurement": "Activity", "setting": "[23]", "result": 78, "unit": "ng/g"}, {"measurement": "ED50", "setting": "[11]", "result": 0.1, "unit": "µmol/kg"}, {"measurement": "Activity", "setting": "[24]", "result": 87, "unit": "ng/g"}, {"measurement": "Activity", "setting": "[25]", "result": 52, "unit": "ng/g"}, {"measurement": "Activity", "setting": "[26]", "result": 163, "unit": "ng/g"}, {"measurement": "Activity", "setting": "[27]", "result": 119, "unit": "ng/g"}]}
